How the values were obtained:
[1] = target: T1, Peroxisome proliferator-activated receptor gamma (Mus musculus) (UniProt P37238); test: Agonist activity at PPARgamma receptor in mouse 3T3-L1 cells assessed as adipogenesis at 20 ug/mL relative to insulin; format: functional, cell-based
T1 sequence (whole entry): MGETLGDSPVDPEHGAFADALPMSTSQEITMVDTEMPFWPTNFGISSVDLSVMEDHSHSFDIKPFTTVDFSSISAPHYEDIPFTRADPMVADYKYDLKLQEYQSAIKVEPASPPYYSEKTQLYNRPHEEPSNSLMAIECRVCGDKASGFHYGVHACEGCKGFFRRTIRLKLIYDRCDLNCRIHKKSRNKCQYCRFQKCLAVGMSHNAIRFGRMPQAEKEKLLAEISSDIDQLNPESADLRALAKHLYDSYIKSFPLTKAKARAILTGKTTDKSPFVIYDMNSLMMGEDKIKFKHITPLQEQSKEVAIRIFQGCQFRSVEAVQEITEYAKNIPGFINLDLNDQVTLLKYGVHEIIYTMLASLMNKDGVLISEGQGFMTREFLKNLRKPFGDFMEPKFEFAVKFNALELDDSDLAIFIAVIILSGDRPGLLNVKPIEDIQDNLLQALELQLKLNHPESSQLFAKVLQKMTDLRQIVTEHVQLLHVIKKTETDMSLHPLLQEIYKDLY
In short: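 3T3-L1 cells were treated with compound at 20 µg/ml in the presence of insulin and adipogenesis was measured. The response to a potent PPARγ full agonist at 1 µM was set as 100%. Emax (%) is the maximal adipogenic activity with test compound.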

[2] = target: T2, Peroxisome proliferator-activated receptor gamma (Homo sapiens) (UniProt P37231); test: Agonist activity at human PPARgamma receptor expressed in HEK293 cells at 10 uM relative to PPARgamma full agonist at 1 uM
T2 sequence (whole entry): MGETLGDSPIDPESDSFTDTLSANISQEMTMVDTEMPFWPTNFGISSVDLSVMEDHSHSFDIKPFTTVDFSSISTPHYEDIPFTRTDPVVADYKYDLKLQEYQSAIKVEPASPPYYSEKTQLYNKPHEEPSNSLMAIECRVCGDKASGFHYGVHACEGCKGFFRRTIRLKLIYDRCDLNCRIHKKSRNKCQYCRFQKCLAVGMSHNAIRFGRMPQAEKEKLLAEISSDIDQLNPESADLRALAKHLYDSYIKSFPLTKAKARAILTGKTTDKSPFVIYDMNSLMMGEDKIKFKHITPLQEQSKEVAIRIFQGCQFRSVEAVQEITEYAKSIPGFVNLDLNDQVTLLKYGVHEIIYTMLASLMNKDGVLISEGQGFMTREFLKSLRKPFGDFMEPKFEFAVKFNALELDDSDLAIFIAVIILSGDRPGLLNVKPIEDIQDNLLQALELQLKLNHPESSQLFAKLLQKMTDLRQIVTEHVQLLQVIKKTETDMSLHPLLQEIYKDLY

[3] = Tmax in db/db mouse at 100 mg/kg, po; format: ADME, organism-based; design: dose 100 mg/kg, route oral; details: in vivo
In short: (§1)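 Female db/db mice received a single 100 mg/kg oral dose as a suspension in 0.5% CMC and Tween 80 (10 mL/kg), n = 4 per time point. Blood was drawn at 0.08 to 8.0 h and plasma was kept at -80 °C. Compound levels were measured by HPLC. Parameters came from non-compartmental analysis: Cmax and Tmax read directly, λz from terminal log-linear regression, T1/2 = 0.693/λz.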

Mus musculus [4] = test: Antihyperglycemic activity in db/db mouse assessed as plasma glucose reduction at 50 mg/kg administered BID for 10 days relative to control; format: functional; design: scale not given: the % may be the effect or the level left
In short: (§2)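 Male db/db mice, 5 to 7 weeks old and bred in-house, were fed a chow diet and dosed b.i.d. for 10 days. Plasma glucose and body weight gain were assessed at the end of the study.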

[5] = Cmax in db/db mouse at 100 mg/kg, po; format: ADME, organism-based; design: dose 100 mg/kg, route oral; details: in vivo; in short: as §1
[6] = Terminal elimination half life in db/db mouse at 100 mg/kg, po; format: ADME, organism-based; design: dose 100 mg/kg, route oral; details: in vivo, read-out: beta t1/2 (converted); in short: as §1
[7] = AUC (0 to 8 hrs) in db/db mouse at 100 mg/kg, po; format: ADME, organism-based; design: time < 8 hr, dose 100 mg/kg, route oral; details: plasma; in short: as §1
[8] = Drug excretion in db/db mouse assessed as elimination rate constant at 100 mg/kg, po; format: ADME, organism-based; design: dose 100 mg/kg, route oral; details: in vivo; in short: as §1
[9] = Clearance in db/db mouse at 100 mg/kg, po; format: ADME, organism-based; design: dose 100 mg/kg, route oral; details: in vivo; in short: as §1
Mus musculus [10] = test: Toxicity in db/db mouse assessed as body weight gain at 50 mg/kg administered BID relative to control; format: organism-based; design: dose 50 mg/kg; details: in vivo; in short: as §2
Mus musculus [11] = test: Volume of distribution in db/db mouse at 100 mg/kg, po; format: ADME, organism-based; design: dose 100 mg/kg, route oral; details: in vivo; in short: as §1
Mus musculus [12] = test: Antihyperglycemic activity in db/db mouse assessed as plasma glucose reduction at 5 mg/kg administered BID for 10 days relative to control; format: functional; design: scale not given: the % may be the effect or the level left; in short: as §2

Compound | Emax [1] | Emax [2] | also measured
O=S(=O)(Nc1cnc(Oc2cnc3ccccc3c2)c(Cl)c1)c1ccc(C(F)(F)F)cc1Cl | 57% | 86% | –
O=S(=O)(Nc1cnc(Oc2cnc3ccccc3c2)c(Cl)c1)c1ccc(F)c(Cl)c1 | 56% | 28% | –
Cc1ccccc1S(=O)(=O)Nc1cnc(Oc2cnc3ccccc3c2)c(Cl)c1 | 95% | 43% | –
COc1ccc(S(=O)(=O)Nc2cnc(Oc3cnc4ccccc4c3)c(Cl)c2)cc1OC | 60% | 93% | Tmax [3]: 0.25 h; Activity (Mus musculus [4]): 40%; Cmax [5]: 33900 ng/mL; half-life [6]: 2.99 h; AUC(0-t) at 8 h [7]: 146000 ng·h/mL; k el [8]: 6.39e-05 s⁻¹; CL/F [9]: 4.67 mL/min/kg; Activity (Mus musculus [10]): 9%; Vd (Mus musculus [11]): 1.23 L/kg
O=S(=O)(Nc1cnc(Oc2cnc3ccccc3c2)c(Cl)c1)c1ccc(F)cc1F | 56% | 32% | –
O=S(=O)(Nc1cnc(Oc2cnc3ccccc3c2)c(Cl)c1)c1cccc(C(F)(F)F)c1 | 75% | 50% | –
O=S(=O)(Nc1cnc(Oc2cnc3ccccc3c2)c(Cl)c1)c1ccc(F)c(F)c1 | 95% | 86% | Tmax [3]: 0.5 h; Cmax [5]: 8330 ng/mL; half-life [6]: 1.76 h; AUC(0-t) at 8 h [7]: 25400 ng·h/mL; k el [8]: 0.000108 s⁻¹; CL/F [9]: 31.2 mL/min/kg; Vd (Mus musculus [11]): 4.78 L/kg
O=S(=O)(Nc1cnc(Oc2cnc3ccccc3c2)c(Cl)c1)c1ccc(F)cc1Cl | 51% | 39% | –
Cc1cccc(S(=O)(=O)Nc2cnc(Oc3cnc4ccccc4c3)c(Cl)c2)c1 | 90% | 36% | –
Cc1cc(F)ccc1S(=O)(=O)Nc1cnc(Oc2cnc3ccccc3c2)c(Cl)c1 | 73% | 83% | –
O=S(=O)(Nc1cnc(Oc2cnc3ccccc3c2)c(Cl)c1)c1cccc(F)c1 | 80% | 62% | –
O=S(=O)(Nc1cnc(Oc2cnc3ccccc3c2)c(Cl)c1)c1ccc(Cl)c(Cl)c1 | 35% | 56% | –
Cc1ccc(S(=O)(=O)Nc2cnc(Oc3cnc4ccccc4c3)c(Cl)c2)c(C)c1 | 67% | 31% | –
CN(CCOc1ccc(CC2SC(=O)NC2=O)cc1)c1ccccn1 (stereo not given) [ROSIGLITAZONE] | – | – | Activity (Mus musculus [12]): 52%
COc1ccc(OC)c(S(=O)(=O)Nc2cnc(Oc3cnc4ccccc4c3)c(Cl)c2)c1 | 54% | 71% | –
